From ChEMBL document CHEMBL1136859, “Synthesis and antimicrobial evaluation of some new substituted purine derivatives” (2009)
≈ marks a conversion by molar mass, not a printed value.

Legend:
Type in all cases: functional
[1] = tested on: Staphylococcus aureus; assay: Antibacterial activity against methicillin-resistant Staphylococcus aureus […] after 18 to 24 hrs by tube dilution method
How it was run: (§1)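 Two-fold broth tube dilution in Mueller–Hinton broth. Strains kept on Mueller–Hinton agar for 24 h at 37 °C. Colonies suspended in sterile water and adjusted to 0.5 McFarland, giving a final inoculum of about 10⁵ CFU/mL. Compounds dissolved in 12.5% DMSO at 200 µg/mL and serially diluted to 0.19 µg/mL. Incubated 18–24 h at 37 °C. MIC taken as the last tube with no growth.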

[2] = tested on: Staphylococcus aureus; assay: Antibacterial activity against Staphylococcus aureus ATCC 25923 after 18 to 24 hrs by tube dilution method; how it was run: as §1
[3] = tested on: Staphylococcus aureus; assay: Antibacterial activity against methicillin-resistant Staphylococcus aureus isolate after 18 to 24 hrs by tube dilution method; how it was run: as §1
[4] = tested on: Bacillus subtilis; assay: Antibacterial activity against Bacillus subtilis 6633 after 18 to 24 hrs by tube dilution method
How it was run: (§2)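 Tube dilution broth MIC in Mueller–Hinton broth. Strains were maintained on Mueller–Hinton agar for 24 h at 37 °C. Colonies were suspended in sterile water, adjusted to 0.5 McFarland, and added to give about 10⁵ CFU/mL final. Compounds were dissolved in 12.5% DMSO and serially diluted two-fold. Tubes were incubated 18–24 h at 37 °C. MIC was taken as the last tube with no growth.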

[5] = tested on: Escherichia coli; assay: Antibacterial activity against Escherichia coli 25922 after 18 to 24 hrs by tube dilution method; details: ATCC25922; how it was run: as §2
[6] = tested on: Candida albicans; assay: microbe, parasite or virus in culture

SMILES	MIC [1] [mg/L]	MIC [2] [mg/L]	MIC [3] [mg/L]	MIC [4] [mg/L]	MIC [5] [mg/L]	MIC [6] [mg/L]
Nc1ncnc2c1ncn2C1CCCC1	50 (≈ 246 µM)	50 (≈ 246 µM)	50 (≈ 246 µM)	25 (≈ 123 µM)	50 (≈ 246 µM)	12.5 (≈ 61.5 µM)
Fc1ccc(CNc2ncnc3c2ncn3C2CCCC2)c(F)c1	50 (≈ 152 µM)	50 (≈ 152 µM)	50 (≈ 152 µM)	50 (≈ 152 µM)	50 (≈ 152 µM)	25 (≈ 75.9 µM)
c1ccc(NCCNc2ncnc3[nH]cnc23)cc1	50 (≈ 197 µM)	50 (≈ 197 µM)	50 (≈ 197 µM)	50 (≈ 197 µM)	25 (≈ 98.3 µM)	3.12 (≈ 12.3 µM)
COc1ccc(CNc2ncnc3c2ncn3C2CCCC2)c(OC)c1	50 (≈ 141 µM)	50 (≈ 141 µM)	50 (≈ 141 µM)	25 (≈ 70.7 µM)	25 (≈ 70.7 µM)	12.5 (≈ 35.4 µM)
Clc1ccc(CNc2ncnc3c2ncn3C2CCCC2)c(Cl)c1	25 (≈ 69 µM)	12.5 (≈ 34.5 µM)	50 (≈ 138 µM)	25 (≈ 69 µM)	50 (≈ 138 µM)	6.25 (≈ 17.3 µM)
CCN(CC)CCNc1ncnc2c1ncn2Cc1ccc(F)cc1	50 (≈ 146 µM)	50 (≈ 146 µM)	50 (≈ 146 µM)	25 (≈ 73 µM)	50 (≈ 146 µM)	25 (≈ 73 µM)
CCN(CC)CCNc1ncnc2c1ncn2C1CCCC1	50 (≈ 165 µM)	50 (≈ 165 µM)	50 (≈ 165 µM)	25 (≈ 82.7 µM)	50 (≈ 165 µM)	50 (≈ 165 µM)
CC(C)NCCNc1ncnc2c1ncn2C1CCCC1.Cl	50	25	50	25	50	25
CCNc1nc2c(N)ncnc2n1C1CCCC1	50 (≈ 203 µM)	25 (≈ 101 µM)	50 (≈ 203 µM)	50 (≈ 203 µM)	50 (≈ 203 µM)	6.25 (≈ 25.4 µM)
CCn1c(NCC(C)C)nc2c(N)ncnc21	50 (≈ 213 µM)	50 (≈ 213 µM)	50 (≈ 213 µM)	50 (≈ 213 µM)	50 (≈ 213 µM)	25 (≈ 107 µM)
Fc1ccc(CNc2ncnc3c2ncn3C2CCCC2)cc1	25 (≈ 80.3 µM)	25 (≈ 80.3 µM)	25 (≈ 80.3 µM)	25 (≈ 80.3 µM)	50 (≈ 161 µM)	3.12 (≈ 10 µM)
COc1ccc(CNc2ncnc3c2ncn3C2CCCC2)cc1	50 (≈ 155 µM)	25 (≈ 77.3 µM)	25 (≈ 77.3 µM)	50 (≈ 155 µM)	50 (≈ 155 µM)	12.5 (≈ 38.7 µM)
Clc1ccc(CNc2ncnc3c2ncn3C2CCCC2)cc1	6.25 (≈ 19.1 µM)	12.5 (≈ 38.1 µM)	6.25 (≈ 19.1 µM)	25 (≈ 76.3 µM)	50 (≈ 153 µM)	12.5 (≈ 38.1 µM)
CN1CCN(Nc2ncnc3c2ncn3C2CCCC2)CC1	50 (≈ 166 µM)	50 (≈ 166 µM)	50 (≈ 166 µM)	25 (≈ 82.9 µM)	50 (≈ 166 µM)	25 (≈ 82.9 µM)
C1=CC(CCNc2ncnc3c2ncn3C2CCCC2)CCC1 (configuration not stated)	25 (≈ 80.3 µM)	12.5 (≈ 40.1 µM)	25 (≈ 80.3 µM)	50 (≈ 161 µM)	25 (≈ 80.3 µM)	12.5 (≈ 40.1 µM)
CCn1c(NC2CCCC2)nc2c(N)ncnc21	50 (≈ 203 µM)	50 (≈ 203 µM)	50 (≈ 203 µM)	25 (≈ 101 µM)	50 (≈ 203 µM)	12.5 (≈ 50.7 µM)
CN1CCN(Nc2ncnc3[nH]cnc23)CC1	50 (≈ 214 µM)	50 (≈ 214 µM)	50 (≈ 214 µM)	25 (≈ 107 µM)	25 (≈ 107 µM)	12.5 (≈ 53.6 µM)
CC1CCN(c2ncnc3c2ncn3C2CCCC2)CC1	50 (≈ 175 µM)	50 (≈ 175 µM)	50 (≈ 175 µM)	50 (≈ 175 µM)	50 (≈ 175 µM)	12.5 (≈ 43.8 µM)
C1=CC(CCNc2ncnc3[nH]cnc23)CCC1 (configuration not stated)	50 (≈ 205 µM)	50 (≈ 205 µM)	50 (≈ 205 µM)	25 (≈ 103 µM)	25 (≈ 103 µM)	6.25 (≈ 25.7 µM)
c1ccc(NCCNc2ncnc3c2ncn3C2CCCC2)cc1	50 (≈ 155 µM)	50 (≈ 155 µM)	50 (≈ 155 µM)	25 (≈ 77.5 µM)	50 (≈ 155 µM)	12.5 (≈ 38.8 µM)
CC1CCN(c2ncnc3[nH]cnc23)CC1	50 (≈ 230 µM)	25 (≈ 115 µM)	50 (≈ 230 µM)	25 (≈ 115 µM)	50 (≈ 230 µM)	25 (≈ 115 µM)
CC(C)NCCNc1ncnc2c1ncn2Cc1ccc(F)cc1	50 (≈ 152 µM)	50 (≈ 152 µM)	50 (≈ 152 µM)	50 (≈ 152 µM)	50 (≈ 152 µM)	25 (≈ 76.1 µM)
CC1(C)S[C@@H]2[C@H](NC(=O)[C@H](N)c3ccccc3)C(=O)N2[C@H]1C(=O)O [AMPICILLIN]	50 (≈ 143 µM)	0.78 (≈ 2.23 µM)	50 (≈ 143 µM)	50 (≈ 143 µM)	50 (≈ 143 µM)	–
O=C(O)c1cn(C2CC2)c2cc(N3CCNCC3)c(F)cc2c1=O [CIPROFLOXACIN]	–	0.78 (≈ 2.35 µM)	12.5 (≈ 37.7 µM)	0.19 (≈ 0.573 µM)	–	–
Clc1ccc(COC(Cn2ccnc2)c2ccc(Cl)cc2Cl)c(Cl)c1 (configuration not stated) [MICONAZOLE]	–	–	–	–	–	3.12 (≈ 7.5 µM)
Clc1ccc(CO/N=C(\Cn2ccnc2)c2ccc(Cl)cc2Cl)c(Cl)c1 [OXICONAZOLE]	–	–	–	–	–	6.25 (≈ 14.6 µM)
CC1(C)S[C@@H]2[C@H](NC(=O)[C@H](N)c3ccccc3)C(=O)N2[C@H]1C(=O)OCOC(=O)[C@@H]1N2C(=O)C[C@H]2S(=O)(=O)C1(C)C [SULTAMICILLIN]	25 (≈ 42 µM)	1.56 (≈ 2.62 µM)	25 (≈ 42 µM)	0.78 (≈ 1.31 µM)	25 (≈ 42 µM)	–
